From ChEMBL document CHEMBL1129463, “Discovery of 1,5-benzodiazepines with peripheral cholecystokinin (CCK-A) receptor agonist activity (II): Optimization of the C3 amino substituent” (J Med Chem, 1996) come the findings set out here.

Test [1] concerns Mus musculus. The test can be described thus: Compound was tested in vivo Percent Maximal response activity in mouse gallbladder emptying assay at dose of 1 nmol/kg ip.
The test system of test [2] is Mus musculus. The test can be described thus: Compound was tested in vivo for Percent Maximal response in mouse gallbladder emptying assay at dose of 1 umol/kg po. The test is classed as functional.
The species named for test [3] is Cavia porcellus. Kind of test: Maximum contractile response at 30 uM, normalized to CCK-8 (1 uM). Type of test: functional.
The test system of test [4] is Mus musculus. The test can be described thus: Compound was tested in vivo for its activity in mouse gallbladder emptying assay at dose of 0.1 umol/kg ip. The test is classed as functional.
Test [5] has as its target T1, Gastrin/cholecystokinin type B receptor (Homo sapiens, UniProt P32239).
T1 sequence (P32239 whole entry): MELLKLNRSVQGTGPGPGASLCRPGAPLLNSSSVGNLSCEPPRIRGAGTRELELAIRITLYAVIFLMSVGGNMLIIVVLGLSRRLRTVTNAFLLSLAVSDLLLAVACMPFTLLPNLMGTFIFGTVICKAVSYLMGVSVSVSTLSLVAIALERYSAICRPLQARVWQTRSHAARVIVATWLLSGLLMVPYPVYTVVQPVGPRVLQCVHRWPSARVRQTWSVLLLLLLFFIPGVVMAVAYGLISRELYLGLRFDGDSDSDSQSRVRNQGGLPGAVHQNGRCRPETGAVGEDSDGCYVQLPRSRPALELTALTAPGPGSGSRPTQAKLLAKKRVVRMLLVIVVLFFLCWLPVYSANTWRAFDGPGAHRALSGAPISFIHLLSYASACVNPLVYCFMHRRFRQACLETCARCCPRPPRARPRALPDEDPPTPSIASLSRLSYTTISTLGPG
The test can be described thus: Compound was tested in vitro for its ability to displace [125I]Bolton-Hunter CCK-8 from membrane preparation isolated from CHO-KI cells stably transfected with cDNA of human Cholecystokinin type B receptor. Type of test: cell membranes.

The subject of test [6] is Rattus norvegicus. The test can be described thus: Compound was tested in vivo for its anorectic potency in rats at dose of 0.5 umol/kg ip.
Test [7] concerns Rattus norvegicus. The test can be described thus: Compound was tested in vivo for its Percent Maximal anorectic potency in rats at dose of 1 umol/kg po. The test is classed as functional.
In test [8] the test system is Mus musculus. The test can be described thus: Compound was tested in vivo for its activity in mouse gallbladder emptying assay at dose of 1 umol/kg po. The test is classed as functional.
Test [9] concerns the target T2, Cholecystokinin receptor type A (Homo sapiens, UniProt P32238).
T2 sequence (P32238 whole entry): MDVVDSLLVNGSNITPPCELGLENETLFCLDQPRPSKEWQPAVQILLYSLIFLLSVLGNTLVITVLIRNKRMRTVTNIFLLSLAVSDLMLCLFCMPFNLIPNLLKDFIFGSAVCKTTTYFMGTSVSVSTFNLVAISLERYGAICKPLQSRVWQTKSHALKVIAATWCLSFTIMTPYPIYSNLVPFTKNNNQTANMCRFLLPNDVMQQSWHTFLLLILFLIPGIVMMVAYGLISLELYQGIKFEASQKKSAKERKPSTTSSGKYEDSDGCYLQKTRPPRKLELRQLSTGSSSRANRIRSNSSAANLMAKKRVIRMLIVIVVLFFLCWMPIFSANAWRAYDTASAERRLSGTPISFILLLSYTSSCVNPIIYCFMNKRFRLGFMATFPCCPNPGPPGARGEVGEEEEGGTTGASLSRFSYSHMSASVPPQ
The test can be described thus: Compound was tested in vitro for its ability to displace [125I]Bolton-Hunter CCK-8 from membrane preparation isolated from CHO-KI cells stably transfected with cDNA of human Cholecystokinin type A receptor. Type of test: cell membranes.

The species entered for test [10] is Cavia porcellus. The test can be described thus: In vitro Functional activity on the isolated guinea pig gallbladder following incubation at 1 micro M percent contraction normalized to that for CCK-8. In outline: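 Contraction is expressed as percent of the CCK-8 (1 μM) response. Non-contracting compounds were tested for antagonism against a CCK-8 curve (10⁻¹¹ to 10⁻⁶ M).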

For test [11], the species on record is Cavia porcellus. The test can be described thus: In-vitro potency on the isolated guinea pig gallbladder. Type of test: functional.
The species named for test [12] is Cavia porcellus. The test can be described thus: In vitro functional activity on the isolated guinea pig gallbladder. Details: concentration or dose not given beside the values.
Test [13] concerns Rattus norvegicus. Kind of test: Compound was tested in vivo for its Percent Maximal anorectic potency in rats at dose of 0.1 umol/kg ip. The test is classed as functional.
For test [14], the system named is Rattus norvegicus. Kind of test: Compound was tested in vivo for its Percent Maximal anorectic potency in rats at dose of 10 umol/kg po; ia = Inactive. The test is classed as functional, organism-based.
The target in test [15] is Cholecystokinin receptor (Homo sapiens) (UniProt P32239+P32238). The test can be described thus: Selectivity ratio of inhibition of CCK-A vs CCK-B. Type of test: protein assay. The essentials:
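Displacement of [125I]Bolton-Hunter CCK-8 from membranes of CHO-K1 cells stably transfected with human CCK-A or CCK-B receptor cDNA. pIC50 values were measured for each receptor. The ratio is IC50 CCK-A / IC50 CCK-B.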

Test [16] relates to Rattus norvegicus. The test can be described thus: Compound was tested in vivo for its anorectic potency in rats at dose of 0.1 umol/kg ip. Type of test: functional.
Test [17] has as its system Rattus norvegicus. The test can be described thus: Compound was tested in vivo for its Percent Maximal anorectic potency in rats at dose of 0.5 umol/kg ip. Type of test: functional.

The source made the active and inactive calls. No cut-off for these calls is given here.

For the molecule `CC(C)N(C(=O)CN1C(=O)C(NC(=O)Nc2cccc(C(=O)O)c2)C(=O)N(c2ccccc2)c2ccccc21)c1ccccc1` (stereo unspecified), the Max in the test on Mus musculus [1] came to 73%; with Mus musculus [2] it was 77%; in the test listed under Cavia porcellus [3], 102%; with Rattus norvegicus [7], 58%; in the test on Rattus norvegicus [13], 87%. For the same molecule, the ED50 (usually the dose that gives a 50% effect, or the effect in half of the subjects) with Mus musculus [4] turned out to be 0.0071 µmol/kg; in the test on Rattus norvegicus [6] it was 0.06 µmol/kg; with Mus musculus [8], 0.055 µmol/kg. Further, the IC50 (usually the concentration needed to halve the response being measured) is 10 nM in test [5] and 126 nM in test [9]. Also, the Activity in the test listed under Cavia porcellus [10] is reported as 95%; in the test listed under Cavia porcellus [12] it was 100%. For the same molecule, a half-maximal effect in the test listed under Cavia porcellus [11] (EC50) was put at 39.8 nM.
For the molecule `CC(C)N(C(=O)CN1C(=O)C(NC(=O)c2cc3ccccc3[nH]2)C(=O)N(c2ccccc2)c2ccccc21)c1ccccc1` (stereo unspecified), the Max with Mus musculus [1] worked out at 73%; with Mus musculus [2], 85%; in the test listed under Cavia porcellus [3], 49%; in the test on Rattus norvegicus [17], 56%. Also, the Max result with Rattus norvegicus [14] was “inactive”. Further, in test [15], the Selectivity ratio came to 20. Moreover, the 50% effective dose (ED50) is 0.005 µmol/kg in the test with Mus musculus [4], 0.095 µmol/kg in the test with Rattus norvegicus [16] and 0.3 µmol/kg in the test with Mus musculus [8]. The figures for the IC50 in [5] and in test [9] were 316 nM and 15.8 nM, respectively. Besides, the concentration for a half-maximal effect (EC50) – broadly, the midpoint of the concentration-response curve – in the test filed under Cavia porcellus [11] is 501 nM. The Activity in the test filed under Cavia porcellus [12] was found to be 49%.
